SENP6 block = inhibitors of human SENP6 protease; Q9GZR1; inhibition, % at 10 µM; 1.8% of 330,000 active; Recombinant SENP6 catalytic domain, aminoluciferin luminescence; AID 2599;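 active = inhibition above about 50% at the single tested dose, limit read from the data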
Apaf1 inhib = blocks human Apaf-1 apoptosome activity; O14727; reconstituted apoptosome caspase-3 activity, DEVD-Rh110 fluorescence; inhibition, % at 20 µM; 0.71% of 330,000 active; AID 489030; active = inhibition of at least 40% at 20 µM
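System – cell-free apoptosome with Apaf-1, procaspase-3 and caspase-9 · Buffer or medium – pH 7.5 Hepes buffer with CHAPS, BSA, DTT · Also added – cytochrome c with DEVD-Rh110 · Times – 30 min compound preincubation, 50 min activation, room temperature · Technique – Rh110 fluorescence intensity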
UBC13 inh = human UBC13 polyubiquitination inhibition; UBC13 polyubiquitin chain formation, TR-FRET; inhibition, % at 20 µM; 0.47% of 330,000 active; AID 485273; in the data active = inhibition above about 45%, passing the limit was not always enough; inconclusive = no clear call, values can overlap the other calls
Target sequence (P61088 whole entry, looked up): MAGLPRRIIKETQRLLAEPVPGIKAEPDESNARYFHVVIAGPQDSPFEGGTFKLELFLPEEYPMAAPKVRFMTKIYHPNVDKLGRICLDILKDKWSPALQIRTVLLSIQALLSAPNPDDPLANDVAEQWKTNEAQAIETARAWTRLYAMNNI
SENP8 block-1 = inhibitors of human SENP8 protease; 1.2% of 330,000 active; Q96LD8; purified SENP8, Z-RLRGG-aminoluciferin cleavage, luminescence; inhibition, % at 10 µM; in the data active = inhibition above about 50%
Target sequence (Q96LD8 whole entry, looked up): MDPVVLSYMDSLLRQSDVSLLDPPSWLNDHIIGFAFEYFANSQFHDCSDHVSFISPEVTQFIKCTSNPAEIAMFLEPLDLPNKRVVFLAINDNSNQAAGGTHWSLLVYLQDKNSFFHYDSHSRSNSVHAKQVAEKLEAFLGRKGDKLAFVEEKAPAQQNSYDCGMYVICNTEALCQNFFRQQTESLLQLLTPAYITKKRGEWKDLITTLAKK
SENP7 inh = blocks the human protease SENP7; Q9BQF6; recombinant SENP7, Z-RLRGG-aminoluciferin luminescence, 40 min; inhibition, % at 5 µM; 1.5% of 330,000 active; AID 434973;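 active = inhibition above about 50% at the single test dose, limit read from the data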
SENP8 block-2 = inhibitors of human SENP8 protease; inhibition, % at 20 µM; 0.64% of 360,000 active; Q96LD8; recombinant SENP8, Nedd8 substrate fluorescence; AID 602440; in the data active = inhibition mostly above about 40%, no sharp cut-off; inactive = mostly below about 27%
SENP8 confirm = human SENP8 inhibition, confirmed; AID 488912; shares compounds with SENP7 inh; Recombinant SENP8, Z-RLRGG-aminoluciferin luminescence, 60 min; 40% of 6,200 active; inhibition, % at 12.5 µM;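 active = mean inhibition across replicates above about 50%, limit read from the data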
SENP6 confirm = human SENP6 inhibition, confirmed | AID 488915 | inhibition, % at 12.5 µM | shares compounds with SENP7 inh | recombinant SENP6, Z-RLRGG-aminoluciferin luminescence | 58% of 6,200 active
SENP7 conf = human SENP7 inhibition, confirmed; AID 488917; shares compounds with SENP7 inh; 69% of 6,200 active; inhibition, % at 12.5 µM; recombinant SENP7, Z-RLRGG-aminoluciferin luminescence, 40 min
Casp3 select = inhibits human caspase-3 in SENP selectivity test | shares compounds with SENP7 inh | purified caspase-3, Z-DEVD-aminoluciferin luminescence, 60 min | inhibition, % at 12.5 µM | 60% of 6,200 active | AID 488918;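 active = mean inhibition above about 50%, limit read from the data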
Target sequence (P42574 28-227 limits assumed): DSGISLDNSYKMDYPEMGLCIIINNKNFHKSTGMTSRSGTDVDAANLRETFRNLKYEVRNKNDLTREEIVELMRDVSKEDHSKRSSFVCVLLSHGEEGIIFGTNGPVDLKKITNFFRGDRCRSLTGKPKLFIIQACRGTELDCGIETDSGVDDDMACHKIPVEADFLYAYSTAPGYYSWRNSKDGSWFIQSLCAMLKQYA
Luc interf = interferes with luciferase luminescence in SENP counter-screen. shares compounds with SENP7 inh. Pre-incubated SENP8/Z-RLRGG-aminoluciferin, luciferase luminescence interference. inhibition, % at 12.5 µM. 39% of 6,200 active. AID 488919;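 active = mean inhibition above about 50% when retested at one dose, limit read from the data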
A number is an active result; n = inactive; u = inconclusive; x = no result shown. This is a sample that favours compounds with a hit; in the whole collection about 3% have one here.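 Rule for the calls, unless noted: active = mean inhibition above about 50% in the one-dose retest (limit read from the data); inactive = the rest.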

SMILES | SENP6 block | Apaf1 inhib | UBC13 inh | SENP8 block-1 | SENP7 inh | SENP8 block-2 | SENP8 confirm | SENP6 confirm | SENP7 conf | Casp3 select | Luc interf
O=C(N/N=C/c1cc(O)ccc1[N+](=O)[O-])c1ccc2c(c1)OCCO2 | n | n | n | n | n | n | x | x | x | x | x
O=C(O)c1cccc(COc2ccc(CO)cc2Cl)c1 | 97 | n | n | 96 | 100 | n | 98 | 100 | 104 | 98 | 99
CCN1C(=O)/C(=C\N2CCCCCC2)SC1=S | n | n | n | n | n | 46 | x | x | x | x | x
O=C1C(C=Nc2ccccc2)=C(O)c2ccccc21 | 98 | n | n | 92 | 99 | n | 87 | 88 | 100 | 94 | 61
CCn1nccc1C(=O)Nc1ccc(C(=O)OC(C)C)cc1 | 77 | n | n | 67 | 76 | n | n | 68 | 88 | 67 | 59
CCS(=O)(=O)Nc1cccc(C2=NN(S(C)(=O)=O)C(c3cccs3)C2)c1 (centres undefined) | n | n | n | n | n | n | x | x | x | x | x
Cc1nc(C(F)(F)F)ccc1C(=O)N1CCC1(C)C(=O)NCc1ccc(Cl)cc1 (centres undefined) | x | x | x | x | x | n | x | x | x | x | x
O=Nc1ccc(NOC(=O)c2ccccc2)cc1 | 87.5 | n | n | n | n | n | n | n | 103.0 | n | n
O=C(NCC1CCCCC1)c1cc(-c2cc(F)ccc2OCC2CCCO2)n[nH]1 (centres undefined) | x | x | x | x | x | n | x | x | x | x | x
CC1(C(=O)NS(=O)(=O)c2ccc(Cl)cc2)CCN1C(=O)Cc1ccsc1 (centres undefined) | x | x | x | x | x | n | x | x | x | x | x
C=CCNC(=O)C1CC(=O)N(c2ccc(OCc3ccc(F)cc3)cc2)C1 (centres undefined) | 92 | n | n | 79 | 91 | n | 65 | 86 | 96 | 88 | n
COc1cc(NCC2COc3c(ccc(OC)c3OC)C2=O)c([N+](=O)[O-])cc1OC (centres undefined) | x | x | x | x | x | n | x | x | x | x | x
O=C(c1cnn(-c2ccccc2)c1)c1cc(F)ccc1O | n | n | n | n | n | n | x | x | x | x | x
CC(=O)c1cc(C(=O)Nc2ccc3ccccc3c2)c(C)o1 | n | n | n | n | n | n | x | x | x | x | x
O=C1C(Nc2ccccc2)=CC(c2ccc(O)cc2)N1c1ccccc1 (centres undefined) | 58 | n | n | n | n | n | n | n | n | n | n
Cc1ccc([N+](=O)[O-])cc1S(=O)(=O)Nc1cccc(-c2ccc(N3CCCC3)nn2)c1 | 90 | n | n | 83 | n | n | 62 | 76 | 87 | 70 | n
COC(=O)/C=C1\OCc2cccc(C)c21 | x | x | x | x | x | n | x | x | x | x | x
Cc1cc2cc(OCc3ccccc3)ccc2n1C | 50.4 | n | n | n | n | n | n | n | n | n | n
Cn1ccnc1SCC(=O)c1c[nH]c2ccccc12 | 58.3 | n | n | n | n | n | n | n | 78.2 | 78.2 | 53.9
CCCn1c(O)c(N=Nc2ccc3ccccc3n2)c2ccccc21 | 95 | n | n | 85 | 93 | n | n | 57 | 61 | 70 | n
CCCNC(=O)c1cc2c(c(-c3cccc(-c4ccccc4F)c3)n1)[C@H](CCO)N(C(=O)CC1CC1)C2 | x | x | x | x | x | n | x | x | x | x | x
COCC(C)n1c(C)cc(C(=O)COC(=O)c2n[nH]c3ccccc23)c1C (centres undefined) | 54.9 | n | n | n | n | n | n | n | 66.8 | n | n
COC(=O)[C@@]12C[C@@H](CC(=O)NCc3ccc(C)o3)C(=O)N(CCc3ccc(OC)c(OC)c3)C1=CCC(C)(C)C2 | x | x | x | x | x | n | x | x | x | x | x
CN(Cc1ccccc1)C(=O)Cn1nnc(-c2ccccc2)c1COc1ccc2ccccc2c1 | x | x | x | x | x | n | x | x | x | x | x
Cc1ccc(/C(N)=N/OC(=O)c2cccc(F)c2)cc1 | 61.2 | n | n | n | 75.9 | n | n | n | 82.7 | 61.2 | n
SMILES | SENP6 block | Apaf1 inhib | UBC13 inh | SENP8 block-1 | SENP7 inh | SENP8 block-2 | SENP8 confirm | SENP6 confirm | SENP7 conf | Casp3 select | Luc interf
O=C(COC(=O)c1ccc([N+](=O)[O-])s1)NCc1ccc(F)cc1 | 75.5 | n | n | 66.7 | 52.2 | n | n | 85.2 | n | n | n
Cc1cc(NC(=O)c2ccccc2)ncc1NC(=O)c1ccco1 | 91.2 | n | n | 79.8 | 91.1 | n | 88.7 | 87.9 | 98.9 | 96.5 | 86.7
Cn1nc(-c2ccccc2)cc1NC(=O)[C@@H]1O[C@H](CO)[C@H](O)[C@H](O)[C@H]1O | x | x | x | x | x | n | x | x | x | x | x
COc1ccc2oc(C(=O)NCCc3ccccc3)c(C)c2c1 | 89.5 | n | n | 84.1 | 88.4 | n | 92.9 | 92.5 | 100.0 | 85.5 | 72.2
O=C(Nc1cccc(N=Cc2cc(Cl)cc(Br)c2O)c1)c1ccco1 | n | n | n | n | n | n | x | x | x | x | x
CCCCNC(=O)C1(C)CCN1C(=O)c1ccc(OC)c(F)c1 (centres undefined) | x | x | x | x | x | n | x | x | x | x | x
COc1ccc(N=Cc2ccccc2O)cc1 | x | x | x | x | x | n | x | x | x | x | x
Cc1ccc([C@@H]2C[C@H]3[C@@H](CN2S(=O)(=O)c2ccc(C)cc2)C(=O)C[C@@H](c2ccc(Cl)cc2)N3S(=O)(=O)c2ccccc2C)cc1 | x | x | x | x | x | n | x | x | x | x | x
C/C(=N/OC(=O)c1ccc(C)cc1)c1cccs1 | 97.1 | n | n | 98.3 | 99.8 | n | 98.3 | 99.0 | 101.9 | 97.3 | 97.0
O=C(Nc1ccc2c(c1)OCCO2)c1ccc(Br)o1 | 77.0 | n | n | 55.3 | 73.8 | n | 77.3 | 69.7 | 91.2 | 85.2 | 74.3
O=C1c2ccccc2-c2nc3ccccc3cc21 | 91 | n | n | 86 | 90 | n | n | 88 | 99 | 86 | 70
O=c1c2c(nc3cc(-c4ccc(Br)cc4)[nH]n13)CCCC2 | n | n | n | n | n | n | x | x | x | x | x
CCOC(=O)c1nc2sc(C)c(C)c2c(=O)[nH]1 | n | n | n | n | n | n | x | x | x | x | x
COc1cc(C)ccc1S(=O)(=O)NC(=O)C1(C)CCN1C(=O)Cc1ccc(C(C)(C)C)cc1 (centres undefined) | x | x | x | x | x | n | x | x | x | x | x

Screening results deposited in PubChem BioAssay by Sanford-Burnham Center for Chemical Genomics.
